TRPC4 block – inhibitors of mouse TRPC4 channel, primary screen, Fluo4 calcium, HEK293 TRPC4beta/mu-opioid cells. DAMGO-evoked Fluo4 calcium flux; stronger effect = lower value. B-score at 10 µM. Short transient receptor potential channel 4 (Mus musculus), Q9QUQ5. AID 2247, 2010. 0.39% of 300,000 active;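 active means B-score over 3 SD under the library average, no early fluorescence shift, positive overall ratio signal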
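Assay system: TRPC4beta/mu-opioid receptor HEK293 cell line; compound dosing: single concentration per test compound; detection: Fluo4 Ca2+ flux fluorescence; evaluation: per-well B score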
TRPC4 PAM – positive allosteric modulators of TRPC4, primary screen, cell-based, mouse TRPC4beta, HEK293 mu-opioid, Fluo-4 calcium. B-score at 10 µM. Short transient receptor potential channel 4 (Mus musculus), Q9QUQ5. DAMGO EC20, Fluo-4 Ca2+ flux; stronger effect = higher value. 0.42% of 310,000 active;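 active means B-score of calcium response area above 5 SD of library B-scores, with initial fluorescence ratio within 5 SD of library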
TRPC4 agonist – activators of mouse TRPC4 channel, primary screen, Fluo4 calcium, HEK293 TRPC4beta/mu-opioid cells | Short transient receptor potential channel 4 (Mus musculus), Q9QUQ5 | Fluo4 calcium fluorescence; stronger effect = higher value | B-score at 10 µM | 0.49% of 310,000 active;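 active means B-score above 5 SD of library B-scores, and initial fluorescence ratio not above library mean plus 5 SD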;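 further: positive B-score marks a calcium rise read as TRPC4 activation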
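system = HEK293 cells stably co-expressing mouse TRPC4beta and mu-opioid receptor | schedule = Fluo4 dye loading 45 min at room temperature, 110 s recording | measure = B-scored integrated calcium fluorescence ratio | signal = Fluo4 calcium-sensitive dye fluorescence, kinetic, 1 Hz baseline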
TRPC6 act – mouse TRPC6 channel activators, primary screen, cell-based, HEK293, membrane potential dye; B-score at 10 µM; 0.13% of 310,000 active; HEK293-TRPC6 membrane potential dye fluorescence; stronger effect = higher value; Short transient receptor potential channel 6 (Mus musculus), Q61143; AID 2550, 2010;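 active means B-score of the integrated fluorescence ratio above library mean plus 3 SD, and starting fluorescence ratio within library mean plus 5 SD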;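 further: higher score means more depolarization so channel activation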
Target sequence (Q61143 whole entry, looked up): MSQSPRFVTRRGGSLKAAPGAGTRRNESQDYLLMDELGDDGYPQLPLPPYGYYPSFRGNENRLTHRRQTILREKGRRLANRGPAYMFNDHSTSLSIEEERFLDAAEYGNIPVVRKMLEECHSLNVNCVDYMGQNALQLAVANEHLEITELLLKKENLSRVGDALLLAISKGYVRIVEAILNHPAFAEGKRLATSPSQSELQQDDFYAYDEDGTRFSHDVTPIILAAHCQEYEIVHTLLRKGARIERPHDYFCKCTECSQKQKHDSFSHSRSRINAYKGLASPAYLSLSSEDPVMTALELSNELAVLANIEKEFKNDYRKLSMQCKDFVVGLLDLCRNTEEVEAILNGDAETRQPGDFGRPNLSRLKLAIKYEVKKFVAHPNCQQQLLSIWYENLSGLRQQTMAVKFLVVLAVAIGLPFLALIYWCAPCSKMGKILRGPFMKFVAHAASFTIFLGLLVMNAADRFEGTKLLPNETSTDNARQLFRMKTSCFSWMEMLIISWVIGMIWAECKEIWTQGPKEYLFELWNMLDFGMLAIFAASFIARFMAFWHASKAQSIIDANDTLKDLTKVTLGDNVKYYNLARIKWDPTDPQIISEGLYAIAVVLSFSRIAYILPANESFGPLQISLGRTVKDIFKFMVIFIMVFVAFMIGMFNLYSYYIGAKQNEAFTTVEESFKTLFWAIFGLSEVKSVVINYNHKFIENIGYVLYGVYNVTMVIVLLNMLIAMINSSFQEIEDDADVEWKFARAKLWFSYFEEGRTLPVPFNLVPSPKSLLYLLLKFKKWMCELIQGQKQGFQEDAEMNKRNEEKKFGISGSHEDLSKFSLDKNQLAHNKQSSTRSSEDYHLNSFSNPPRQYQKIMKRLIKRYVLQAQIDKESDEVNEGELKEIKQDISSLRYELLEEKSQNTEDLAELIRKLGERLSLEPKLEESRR
TRPC6 inhibitor – mouse TRPC6 channel inhibitors, primary screen, cell-based, HEK293, membrane potential dye. AID 2553, 2010. B-score at 10 µM. 1.1% of 310,000 active. ACh-evoked depolarization; stronger effect = lower value. Short transient receptor potential channel 6 (Mus musculus), Q61143;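 active means B-score under library mean minus 3 SD, initial fluorescence not abnormally high, positive integrated signal ratio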;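 further: B-score derived from integrated fluorescence ratio over the kinetic read; more negative B-score means stronger inhibition of depolarization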
TRPC4 spec 2 – second check of whether TRPC6 inhibitors also affect mouse TRPC4; shares compounds with TRPC6 inhibitor; HEK293 TRPC4/MOR, membrane potential dye fluorescence; channel activated by saturating DAMGO dose; inhibition, % at 10 µM; 42% of 920 active; AID 2776;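 active means compounds whose fluorescence signal differed from control wells by over 3 SD, either direction, in both duplicate plates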
TRPC4 spec – mouse TRPC4 modulation by TRPC6 hits, confirmation, selectivity assay for TRPC6 inhibitor project, cell-based, HEK293 TRPC4/mu-opioid, membrane potential dye. shares compounds with TRPC6 inhibitor. membrane potential fluorescence. activity change, negative = inhibition, % at 10 µM. 61% of 920 active;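 active means rise or fall in signal beyond 3 SD of buffer-only wells in both replicate plates, either sign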;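 further: integrated kinetic ratio of fluorescence range over baseline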
HEK293 MPD ctr 2-1 – nonspecific membrane potential effects, parental HEK293, confirmation, counter-screen for TRPC6 inhibitor project, cell-based, second counter screen; shares compounds with TRPC6 inhibitor; parental HEK293 membrane potential dye fluorescence; maximal acetylcholine challenge after compound addition; signal change vs control, % at 10 µM; 31% of 920 active; AID 2779, 2010;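 active means membrane potential signal moving either way by over 3 SD of the maximum-effect control, in both duplicate plates, meaning non-specific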
HEK293 MPD ctr-1 – membrane potential modulation in parental HEK293, confirmation, counter-screen for TRPC6 inhibitor project, cell-based. shares compounds with TRPC6 inhibitor. parental HEK293 membrane potential dye fluorescence. membrane potential signal change, % at 10 µM. 60% of 920 active. AID 2780, 2010;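 active means membrane potential signal shifting up or down by more than 3 SD of buffer-only wells, on both duplicate plates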
HEK293 MPD ctr-2 – parental HEK293 membrane potential modulation, confirmation, counter-screen for TRPC6 modulator project, cell-based; shares compounds with TRPC6 inhibitor; membrane potential dye fluorescence; membrane potential signal change, % at 10 µM; 51% of 2,400 active; AID 488924, 2010;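 active means membrane potential signal moves up or down beyond 5 SD from buffer-only wells, on both duplicate plates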
HEK293 MPD ctr 2-2 – parental HEK293 nonspecific activity of TRPC6 modulators, second screen; shares compounds with TRPC6 inhibitor; membrane potential dye fluorescence; after compound, maximal acetylcholine stimulation; inhibition, % at 10 µM; 14% of 2,400 active;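 active means membrane potential signal drops by more than 5 SD from the mean control signal, in both duplicate plates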
TRPC4 ctr mod – TRPC4 modulation by TRPC6 hit compounds, confirmation, selectivity assay for TRPC6 modulator project, cell-based, HEK293 TRPC4/mu-opioid, membrane potential dye, mouse. shares compounds with TRPC6 inhibitor. membrane potential fluorescence. percent change from control (negative = decrease, positive = increase), % at 10 µM. 69% of 2,400 active;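 active means membrane potential signal moved up or down beyond 5 SD of buffer control wells, in both duplicate plates, actives on both sides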
TRPC4/MOR inh 2 – mouse TRPC4 off-target activity of TRPC6 modulators, second screen; inhibition, % at 10 µM; shares compounds with TRPC6 inhibitor; 55% of 2,400 active; HEK293 TRPC4/mu-opioid, membrane potential dye fluorescence; stimulated with maximal-effect DAMGO; AID 488928;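 active means drop in membrane potential signal beyond 5 SD of the control wells in both duplicate plates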;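 further: TRPC4 counter screen for TRPC6 hits run under conditions tuned for TRPC6 not TRPC4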
TRPC6 inh conf – mouse TRPC6 channel inhibitors, confirmation, HEK293 cells, membrane potential dye, duplicate; shares compounds with TRPC6 inhibitor; ACh-evoked depolarization; inhibition, % at 10 µM; 43% of 3,300 active; AID 488960, 2010;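 active means fluorescence ratio falls more than 5 SD below the full-stimulation control mean, in both duplicate runs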;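 further: integrated fluorescence ratio of peak minus minimum over baseline after agonist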
TRPC6 act confirm – mouse TRPC6 channel activators, confirmation, HEK293 cells, membrane potential dye, duplicate; shares compounds with TRPC6 inhibitor; HEK293-TRPC6 membrane potential dye fluorescence, FDSS; activation, % at 10 µM; 11% of 2,800 active; AID 488961, 2010;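 active means ratio signal rise beyond 5 SD above unstimulated control wells' mean, seen in both duplicate runs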
A number is an active result; . = inactive; / = no result given. The list is not random: actives were taken first. Their share in the collection is about 2.3%.

SMILES	TRPC4 block	TRPC4 PAM	TRPC4 agonist	TRPC6 act	TRPC6 inhibitor	HEK293 MPD ctr-2	HEK293 MPD ctr 2-2	TRPC4 ctr mod	TRPC4/MOR inh 2	TRPC6 inh conf	TRPC6 act confirm	others
CC[C@H](C)C1NC(=O)[C@H](CC(=O)O)NC(=O)c2cc([N+](=O)[O-])cc(I)c2NCCC(C(N)=O)NC1=O (stereo partly specified)	.	.	.	.	.	/	/	/	/	/	/
CCOc1ccc(CNC(=O)c2ccco2)cc1	.	.	.	.	.	/	/	/	/	/	/
Cc1sc(NC(=O)c2ccccc2)c(C(=O)NCCN(C)C)c1C	.	.	148	.	-11.4	-161.0%	.	-31.0%	74.0%	62.0%	.
CC(C)CC(NC(=O)c1cccc(Cl)c1)C(=O)O (stereo unspecified)	.	.	.	.	.	/	/	/	/	/	/
COc1cccc(/C=N/NC(=O)Cn2ccnc2C)c1	.	.	.	.	.	/	/	/	/	/	/
COc1cc(OC)c2c(-c3ccccc3)cc(=O)oc2c1C(CCN1CCCC(C)C1)c1ccc(N(C)C)cc1 (stereo unspecified)	.	.	.	.	-5.9	.	.	.	69.0%	40.0%	.
COc1ccc(OC)c(Nc2c3ccccc3nc3ccccc23)c1	-6	.	.	.	-6	-182%	.	-30%	70%	53%	.
COC(=O)c1c(N)n(CCCN2CCOCC2)c2nc3ccccc3nc12	.	.	.	.	-5.08	-72.0%	.	-16.5%	.	.	.
CCc1cccc(NS(=O)(=O)c2ccc3c(c2)NC(=O)CC(=O)N3)c1	.	.	.	.	.	/	/	/	/	/	/
O=C(Nc1ccccc1)Nc1ncc([N+](=O)[O-])s1	.	.	.	.	-7.42	/	/	/	/	96.0%	/	TRPC4 spec 2=53.5%;TRPC4 spec=43.0%;HEK293 MPD ctr 2-1=.;HEK293 MPD ctr-1=20.8%
COc1ccc2c(c1)c(C(O)CN1CCC(Cc3ccccc3)CC1)c(C)n2C (stereo unspecified)	.	.	.	.	-11.5	/	/	/	/	77.8%	.	TRPC4 spec 2=26.0%;TRPC4 spec=-12.6%;HEK293 MPD ctr 2-1=.;HEK293 MPD ctr-1=-221.0%
